The results in this text go back to ChEMBL document CHEMBL1949501, “Novel acid-type cyclooxygenase-2 inhibitors: Design, synthesis, and structure-activity relationship for anti-inflammatory drug” (Eur J Med Chem, 2012).

The target of experiment [1] is COX-1/COX-2 (Homo sapiens) (UniProt P35354+P23219). Briefly: Selectivity ratio of IC50 for COX-1-mediated TXB2 production in human platelets to IC50 for COX-2-mediated 6-keto-PGF1alpha production in IL-1beta-induced HUVEC.
In experiment [2] the target is T1, Prostaglandin G/H synthase 2 (Homo sapiens, UniProt P35354).
T1 sequence (P35354 whole entry): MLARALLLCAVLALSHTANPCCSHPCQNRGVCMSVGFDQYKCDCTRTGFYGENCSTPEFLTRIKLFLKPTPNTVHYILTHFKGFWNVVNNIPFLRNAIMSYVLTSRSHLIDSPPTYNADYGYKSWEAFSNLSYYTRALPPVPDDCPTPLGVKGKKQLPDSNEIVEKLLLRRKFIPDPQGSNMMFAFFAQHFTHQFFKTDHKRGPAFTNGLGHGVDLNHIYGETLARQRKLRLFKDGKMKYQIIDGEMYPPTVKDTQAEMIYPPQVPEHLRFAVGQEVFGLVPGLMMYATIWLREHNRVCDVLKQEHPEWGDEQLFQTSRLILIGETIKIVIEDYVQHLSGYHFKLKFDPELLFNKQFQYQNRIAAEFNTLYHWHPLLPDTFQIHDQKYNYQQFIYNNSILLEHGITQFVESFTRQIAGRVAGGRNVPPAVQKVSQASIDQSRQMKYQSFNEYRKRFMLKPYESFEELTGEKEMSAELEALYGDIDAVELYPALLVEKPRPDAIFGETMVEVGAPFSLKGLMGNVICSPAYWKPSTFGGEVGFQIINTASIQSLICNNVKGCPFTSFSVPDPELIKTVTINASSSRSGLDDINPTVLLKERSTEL
Briefly: Inhibition of COX-2-mediated PGE2 production in LPS-induced human whole blood after 24 hrs by RIA. The procedure, abridged:
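Heparinized whole blood from healthy adult volunteers mixed with compound in DMSO (0.1–100 µM final; DMSO under 0.1%) and E. coli 0111:B4 LPS (30 µg/mL final), incubated 24 h at 37 °C to induce COX-2; PGE2 synthesis measured; IC50.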

For experiment [3], the target named is T1, Prostaglandin G/H synthase 2. Briefly: Inhibition of COX-2-mediated 6-keto-PGF1alpha production in IL-1beta-induced HUVEC preincubated for 20 mins prior A23187 stimulation measured after 15 mins by RIA.
In experiment [4] the target is T2, Prostaglandin G/H synthase 1 (Homo sapiens, UniProt P23219). Nature of the experiment: Inhibition of COX-1-mediated TXB2 production in human platelets preincubated for 20 mins prior A23187 stimulation measured after 15 mins by RIA.
The target of experiment [5] is T2, Prostaglandin G/H synthase 1. Briefly: Inhibition of COX-1-mediated TXB2 production in human whole blood after 30 mins post A23187 stimulation by RIA.
Another experiment deals with Rattus norvegicus. Nature of the experiment: Antiinflammatory activity in SPF/VAF Sprague-Dawley rat assessed as inhibition of carrageenan-induced paw oedema at 10 mg/kg, po administered 1 hr prior carrageenan challenge measured after 3 hrs by plethysmometry. In kind it is functional. Summed up: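 Male SPF/VAF Sprague-Dawley rats (Crj:CD(SD), 5 weeks, 110–130 g), fasted overnight, given carrageenan intraplantarly in the hind paw. Test compound or vehicle (5% (v/v) Tween 80 in distilled water) dosed orally at 1 mL/100 g body weight 1 h before carrageenan. Foot volume read by water-displacement plethysmometer before and 3 h after injection; percent inhibition relative to vehicle group taken as 0%.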
(In general: The carrageenan paw model is a standard test of acute inflammation.)

Chain of COX-1/COX-2 (Homo sapiens) (P23219 whole entry, looked up, one chain of several): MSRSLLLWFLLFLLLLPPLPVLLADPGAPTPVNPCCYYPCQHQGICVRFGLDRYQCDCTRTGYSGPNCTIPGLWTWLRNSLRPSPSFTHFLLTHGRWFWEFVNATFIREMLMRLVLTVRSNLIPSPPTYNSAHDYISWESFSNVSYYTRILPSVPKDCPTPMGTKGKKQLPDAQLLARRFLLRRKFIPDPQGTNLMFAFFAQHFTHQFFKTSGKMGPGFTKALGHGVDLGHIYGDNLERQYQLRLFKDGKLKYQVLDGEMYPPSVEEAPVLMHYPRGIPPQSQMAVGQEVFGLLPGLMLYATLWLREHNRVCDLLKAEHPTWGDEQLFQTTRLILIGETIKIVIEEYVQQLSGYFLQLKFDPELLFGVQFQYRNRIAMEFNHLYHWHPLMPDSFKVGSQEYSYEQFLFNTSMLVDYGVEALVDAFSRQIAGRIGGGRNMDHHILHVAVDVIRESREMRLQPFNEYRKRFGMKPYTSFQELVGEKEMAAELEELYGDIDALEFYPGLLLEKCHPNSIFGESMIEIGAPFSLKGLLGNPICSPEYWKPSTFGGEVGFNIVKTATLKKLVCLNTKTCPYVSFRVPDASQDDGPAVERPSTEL
T2 sequence (P23219 whole entry): as the sequence (P23219 whole entry, looked up, one chain of several) above

Consider `Cc1ccnc(C(=O)c2[nH]c3cc(Cl)c(F)cc3c2CC(=O)O)c1`, for which the Ratio IC50 in experiment [1] is 9.73. For the same compound, the IC50 in experiment [2] was found to be 100 nM; in experiment [3], 6.77 nM; in experiment [4] it was 65.9 nM; in experiment [5], 7700 nM.
Turning to `CCOc1cnc(C(=O)c2[nH]c3cc(Cl)ccc3c2CC(=O)O)cc1CC`, the IC50 in experiment [3] was 598 nM; in experiment [4], over 10000 nM.
Regarding `CCc1ccnc(C(=O)c2[nH]c3ccc(OC(F)(F)F)cc3c2CC(=O)O)c1`, the half-maximal inhibitory concentration (IC50) in experiment [2] is 5700 nM; in experiment [3] it was 421 nM; in experiment [4], over 10000 nM; in experiment [5] it was over 100000 nM.
Consider `COc1ccc2c(CC(=O)O)c(C(=O)c3cc(C)ccn3)[nH]c2c1`, for which the Ratio IC50 in experiment [1] was over 78.1. Further, the IC50 was 1900 nM in experiment [2], 128 nM in experiment [3], over 10000 nM in experiment [4] and over 100000 nM in experiment [5].
As for `CCc1ccc2c(CC(=O)O)c(C(=O)c3cc(C)ccn3)[nH]c2c1`, the IC50 in experiment [3] was 414 nM; in experiment [4], over 10000 nM.
On to `Cc1ccnc(C(=O)c2[nH]c3ccc(F)cc3c2CC(=O)O)c1`, for which the Ratio IC50 in experiment [1] was 26.4. Moreover, the IC50 in experiment [2] was 150 nM; in experiment [3], 5.68 nM; in experiment [4] it was 150 nM; in experiment [5] it was 21400 nM.
Consider `Cc1ccnc(C(=O)c2[nH]c3ccc(C(C)(C)C)cc3c2CC(=O)O)c1`, for which the IC50 in experiment [3] came out at 41.5 nM; in experiment [4], 1510 nM.
For the compound `Cc1ccnc(C(=O)c2[nH]c3ccc(OC(F)(F)F)cc3c2CC(=O)O)c1`, the concentration for half-maximal inhibition (IC50) in experiment [2] is 1900 nM; in experiment [3], 39.6 nM; in experiment [4], 1000 nM; in experiment [5] it was over 100000 nM.
For the compound `COc1ccc2[nH]c(C(=O)c3cc(C)ccn3)c(CC(=O)O)c2c1`, in experiment [1], the Ratio IC50 stood at 23.8. Also, the IC50 was 2200 nM in experiment [2], 128 nM in experiment [3], 3050 nM in experiment [4] and over 100000 nM in experiment [5].
For `O=C(O)Cc1c(C(=O)c2cc3c(cn2)CCCC3)[nH]c2cc(Cl)ccc12`, the Ratio IC50 in experiment [1] is over 521. Also, the IC50 in experiment [3] is 19.2 nM; in experiment [4] it was over 10000 nM.
For `CCc1cc(C(=O)c2[nH]c3cc(Cl)ccc3c2CC(=O)O)ncc1Cl`, the Ratio IC50 in experiment [1] was over 326. The IC50 in experiment [3] is 30.7 nM; in experiment [4], over 10000 nM.
For the compound `Cc1ccnc(C(=O)c2[nH]c3cc(F)ccc3c2CC(=O)O)c1`, the Ratio IC50 in experiment [1] turned out to be 86.5. Further, in the experiment with Rattus norvegicus, the inhibition in vivo at 10 mg/kg came to 70%. The IC50 in experiment [2] was 155 nM; in experiment [3], 9.81 nM; in experiment [4], 849 nM; in experiment [5], 33500 nM.
Turning to `CCc1ccc2[nH]c(C(=O)c3cc(C)ccn3)c(CC(=O)O)c2c1`, the IC50 in experiment [2] stood at 1600 nM; in experiment [3], 15.7 nM; in experiment [4], 882 nM; in experiment [5], 47000 nM.

For orientation: IC50 means the midpoint of a concentration-inhibition curve. High values mean lower potency, low ones higher potency. The inhibition in vivo is the relative decrease from the control value, in per cent.
